From ChEMBL document CHEMBL4190405, “Scaffold-Hopping Approach To Discover Potent, Selective, and Efficacious Inhibitors of NF-κB Inducing Kinase” (J Med Chem, 2018)
Values after ≈ are worked out from the molar mass of the structure shown.

Legend:
[1] = Lipophilicity, log D of the compound at pH 7.4 by LC-MS based shake flask method; type: physicochemical; details: buffer
Procedure, shortened: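 LogD at pH 7.4 measured by a high-throughput microscale shake-flask method with LC-MS/MS quantitation.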

[2] = Volume of distribution in CD-1 mouse; type: ADME, organism-based; details: in vivo
[3] = Volume of distribution in cynomolgus monkey; type: ADME, organism-based, Macaca fascicularis; details: in vivo
[4] = Apparent permeability from basolateral to apical side in MDCK cells; type: ADME, cell-based, Canis lupus familiaris; details: dog
[5] = Oral bioavailability in Beagle dog at 5 mg/kg via gavage administered as single dose; type: ADME, organism-based, Canis lupus familiaris; details: in vivo
[6] = Kinetic solubility of the compound; type: physicochemical; details: read-out: Kinetic_solubility
[7] = Oral bioavailability in Sprague-Dawley rat at 5 mg/kg via gavage administered as single dose; type: ADME, organism-based; details: in vivo
[8] = Volume of distribution in Beagle dog; type: ADME, organism-based, Canis lupus familiaris; details: in vivo
[9] = Oral bioavailability in CD-1 mouse at 5 mg/kg via gavage administered as single dose; type: ADME, organism-based; details: in vivo
[10] = Apparent permeability from apical to basolateral side in MDCK cells; type: ADME, cell-based, Canis lupus familiaris; details: dog
[11] = Volume of distribution in Sprague-Dawley rat; type: ADME, organism-based; details: in vivo
[12] = Oral bioavailability in cynomolgus monkey at 5 mg/kg via gavage administered as single dose; type: ADME, organism-based, Macaca fascicularis; details: in vivo

logD [1] | Structure (SMILES) | also measured
1.9 | CN1CC[C@@](O)(C#Cc2ccnc(-n3nc(C(N)=O)c4c3CCCC4)c2)C1=O | –
1.6 | CN1CC[C@@](O)(C#Cc2cccc(-c3cccc(C(N)=O)n3)c2)C1=O | –
2 | CN1CC[C@@](O)(C#Cc2ccnc(-n3nc(C(N)=O)cc3N)c2)C1=O | –
1.9 | CN1CC[C@@](O)(C#Cc2ccnc(-n3nc(C(N)=O)c4ccccc43)c2)C1=O | –
0.61 | CN1CC[C@@](O)(C#Cc2ccnc(-n3ccc(C(N)=O)n3)c2)C1=O | –
1.7 | CN1CC[C@@](O)(C#Cc2cccc(-c3ccc(N)c(C(N)=O)n3)c2)C1=O | –
1.6 | CN1CC[C@@](O)(C#Cc2cccc(-c3ccnc(C(N)=O)n3)c2)C1=O | –
2.2 | CN1CC[C@@](O)(C#Cc2cccc(-c3nc(C(N)=O)n4ccccc34)c2)C1=O | –
2.1 | CN1CC[C@@](O)(C#Cc2cccc(-n3nc(C(N)=O)c4ccccc43)c2)C1=O | –
1.6 | CN1CC[C@@](O)(C#Cc2cccc(-c3cccc(C(N)=O)c3)c2)C1=O | –
1.9 | COc1cnc2c(c1)c(C(N)=O)nn2-c1cccc(C#C[C@]2(O)CCN(C)C2=O)c1 | –
1.3 | CN1CC[C@@](O)(C#Cc2cccc(-c3nc(C(N)=O)c4ccccn34)c2)C1=O | –
2.4 | COc1ccc2c(-c3cccc(C#C[C@]4(O)CCN(C)C4=O)c3)nc(C(N)=O)n2c1 | –
2 | CN1CC[C@@](O)(C#Cc2ccnc(-n3nc(C(N)=O)cc3C3CC3)c2)C1=O | –
1.9 | COc1cc(C(N)=O)nc(-c2cccc(C#C[C@]3(O)CCN(C)C3=O)c2)c1 | Vd [2]: 1.58 L/kg; Vd [3]: 1.39 L/kg; Papp B→A [4]: 10.2 ×10⁻⁶ cm/s; bioavailability [5]: 56%; solubility kinetic [6]: 139 µM (≈ 50.8 µg/mL); bioavailability [7]: 97%; Vd [8]: 0.778 L/kg; bioavailability [9]: 54%; Papp A→B [10]: 7.3 ×10⁻⁶ cm/s; Vd [11]: 1.35 L/kg; bioavailability [12]: > 100%
1.8 | COc1cc(C(N)=O)nc(-c2cccc(C#C[C@]3(O)CCN(C)C3=O)c2)n1 | –
2.4 | CN1CC[C@@](O)(C#Cc2cccc(-n3cc(C(N)=O)c4cccnc43)c2)C1=O | –
1.9 | CCOc1ccn2c(-c3cccc(C#C[C@]4(O)CCN(C)C4=O)c3)nc(C(N)=O)c2c1 | –
1 | CN1CC[C@@](O)(C#Cc2cccc(-c3cncc(C(N)=O)n3)c2)C1=O | –
2.6 | CN1CC[C@@](O)(C#Cc2cccc(-n3nc(C(N)=O)c4cc(F)ccc43)c2)C1=O | –
2.5 | CN1CC[C@@](O)(C#Cc2cccc(-c3cc4ccccc4c(C(N)=O)n3)c2)C1=O | –
1.6 | CN1CC[C@@](O)(C#Cc2cccc(-n3nc(C(N)=O)c4cccnc43)c2)C1=O | –
